pIC50, pKi: −log10 of the molar value. The source made the active and inactive calls. The rule behind the calls is not given here.
What was measured:
Leucine--tRNA ligase = Leucine--tRNA ligase (Escherichia coli (strain K12), UniProt P07813); test: Inhibition of recombinant Escherichia coli LeuRS assessed as inhibition of 14C-radiolabelled leucine transfer to tRNA leucine preincubated for 10 mins followed by addition of ATP and measured after 4 mins by Scintillation counting method; settings: read-out: Ki(app)
Leucine--tRNA ligase, sequence (P07813 whole entry): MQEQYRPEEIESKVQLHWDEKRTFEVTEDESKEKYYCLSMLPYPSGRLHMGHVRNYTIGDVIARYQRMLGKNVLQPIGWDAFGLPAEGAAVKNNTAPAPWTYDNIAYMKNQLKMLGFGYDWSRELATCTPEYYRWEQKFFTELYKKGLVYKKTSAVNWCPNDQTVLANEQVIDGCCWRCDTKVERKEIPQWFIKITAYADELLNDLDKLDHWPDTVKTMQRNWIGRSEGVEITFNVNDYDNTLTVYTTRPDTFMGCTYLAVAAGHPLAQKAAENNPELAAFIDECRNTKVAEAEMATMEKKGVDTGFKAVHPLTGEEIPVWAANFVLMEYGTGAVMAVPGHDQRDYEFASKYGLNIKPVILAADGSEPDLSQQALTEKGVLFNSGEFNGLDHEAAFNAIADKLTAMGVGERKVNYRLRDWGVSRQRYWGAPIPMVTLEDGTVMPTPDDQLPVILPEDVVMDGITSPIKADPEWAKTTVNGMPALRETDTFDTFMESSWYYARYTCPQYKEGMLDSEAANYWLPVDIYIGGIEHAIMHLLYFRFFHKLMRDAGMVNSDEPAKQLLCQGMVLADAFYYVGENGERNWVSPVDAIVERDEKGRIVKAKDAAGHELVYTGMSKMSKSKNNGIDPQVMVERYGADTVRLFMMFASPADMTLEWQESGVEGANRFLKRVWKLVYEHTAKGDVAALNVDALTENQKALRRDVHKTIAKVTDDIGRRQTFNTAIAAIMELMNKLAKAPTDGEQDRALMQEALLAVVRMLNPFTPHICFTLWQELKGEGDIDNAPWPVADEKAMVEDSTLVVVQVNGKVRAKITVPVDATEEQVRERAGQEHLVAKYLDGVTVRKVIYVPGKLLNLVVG

Escherichia coli [1] = test: Antibacterial activity against Escherichia coli ATCC8739 at 64 uM measured after 17 hrs by resazurin based flourimetric assay; assay type: functional, organism-based
Method in brief: (§1)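 Bacteria grown in Mueller Hinton broth at 37 °C, inoculum 5×10^3 CFU/ml. […] After 17 h, resazurin was added for 1/2 h and fluorescence read (ex 550/em 590 nm). Results are % growth reduction versus untreated and medium-only wells.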

Candida albicans = test: Antifungal activity against Candida albicans at 64 uM measured after 17 hrs by resazurin based flourimetric assay; assay type: functional, organism-based
Method in brief: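 Compounds were 4-fold serially diluted in RPMI with 1% DMSO background, from 64.0 µM down to 3.9×10^-3 µM. Miconazole 0.25 µM served as positive control.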

Staphylococcus aureus [2] = test: Antibacterial activity against Staphylococcus aureus ATCC6538 at 64 uM measured after 17 hrs by resazurin based flourimetric assay; assay type: functional, organism-based; method in brief: as §1
[3] = test system: Mycobacterium tuberculosis; test: Antibacterial activity against Mycobacterium tuberculosis H37Ra […] assessed as inhibition of bacterial growth at 128 uM measured after 17 hrs by resazurin based flourimetric assay; assay type: functional
Method in brief: (§2)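 M. tuberculosis H37Ra cultured in 7H9 + 10% OADC at 37 °C. Compounds serially pre-diluted 2-fold in DMSO, then diluted in water, final DMSO <1%, top concentration 128 µM. Inoculum 5×10^3 CFU/ml. After 17 h, resazurin added, 1/2 h at 37 °C, fluorescence read (ex 550/em 590 nm). Growth expressed as % reduction versus untreated and medium controls; IC50 derived.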

[4] = test system: Mycobacterium tuberculosis; test: Antibacterial activity against Mycobacterium tuberculosis H37Ra […] assessed as inhibition of bacterial growth measured after 17 hrs by resazurin based flourimetric assay; assay type: functional, organism-based; method in brief: as §2
Escherichia coli [5] = test: Antibacterial activity against Escherichia coli ATCC8739 assessed as inhibition of bacterial growth measured after 17 hrs by resazurin based flourimetric assay; assay type: functional, organism-based; settings: ATCC8739, ATCC 8739, 17 h; method in brief: as §1
Staphylococcus aureus [6] = test: Antibacterial activity against Staphylococcus aureus ATCC6538 assessed as inhibition of bacterial growth measured after 17 hrs by resazurin based flourimetric assay; assay type: functional, organism-based; settings: ATCC6538, 17 h; method in brief: as §1

CC(C)C[C@H](N)C(=O)NS(=O)(=O)OC[C@H]1OC[C@@H](CCCn2cc(CNC(=O)c3ccccc3)nn2)[C@H](O)[C@@H]1O
pKi (Leucine--tRNA ligase): 7.50
Activity (Escherichia coli [1]): inactive
Activity (Candida albicans): inactive
Activity (Staphylococcus aureus [2]): inactive

CC(C)C[C@H](N)C(=O)NS(=O)(=O)OC[C@H]1OC[C@@H](CCCn2cc(-c3cccnc3)nn2)[C@H](O)[C@@H]1O
pKi (Leucine--tRNA ligase): 7.50
Activity (Escherichia coli [1]): inactive
inhibition at 128 µM [3]: 16.9%
Activity (Candida albicans): inactive
Activity (Staphylococcus aureus [2]): inactive

CC(C)C[C@H](N)C(=O)NS(=O)(=O)OC[C@H]1OC[C@@H](CCCn2cc(CCCCO)nn2)[C@H](O)[C@@H]1O
pKi (Leucine--tRNA ligase): 6.41
Activity (Escherichia coli [1]): inactive
inhibition at 128 µM [3]: 23.2%
Activity (Candida albicans): inactive
Activity (Staphylococcus aureus [2]): inactive

CC(C)C[C@H](N)C(=O)NS(=O)(=O)OC[C@H]1OC[C@@H](CCCn2cc(CCc3ccccc3)nn2)[C@H](O)[C@@H]1O
pKi (Leucine--tRNA ligase): 6.97
Activity (Escherichia coli [1]): inactive
inhibition at 128 µM [3]: 38.2%
Activity (Candida albicans): inactive
Activity (Staphylococcus aureus [2]): inactive

CCCCCc1ccc(-c2cn(CCC[C@@H]3CO[C@H](COS(=O)(=O)NC(=O)[C@@H](N)CC(C)C)[C@@H](O)[C@H]3O)nn2)cc1
pKi (Leucine--tRNA ligase): 8.26
Activity (Escherichia coli [1]): inactive
inhibition at 128 µM [3]: 86.1%
Activity (Candida albicans): inactive
Activity (Staphylococcus aureus [2]): inactive
pIC50 [4]: 4.61

C[C@H]1c2cccc(O)c2C(=O)C2=C(O)[C@]3(O)C(=O)C(C(N)=O)=C(O)[C@@H](N(C)C)[C@@H]3[C@@H](O)[C@@H]21 [DOXYCYCLINE]
pIC50 (Escherichia coli [5]): 6.14
pIC50 (Staphylococcus aureus [6]): 6.96

CC(C)C[C@H](N)C(=O)NS(=O)(=O)OC[C@H]1OC[C@@H](CCCn2cc(CN)nn2)[C@H](O)[C@@H]1O
pKi (Leucine--tRNA ligase): 5.53
Activity (Escherichia coli [1]): inactive
inhibition at 128 µM [3]: 9.44%
Activity (Candida albicans): inactive
Activity (Staphylococcus aureus [2]): inactive

CC(C)C[C@H](N)C(=O)NS(=O)(=O)OC[C@H]1OC[C@@H](CCCn2cc(CNCc3ccccc3)nn2)[C@H](O)[C@@H]1O
pKi (Leucine--tRNA ligase): 5.90
Activity (Escherichia coli [1]): inactive
inhibition at 128 µM [3]: 12.1%
Activity (Candida albicans): inactive
Activity (Staphylococcus aureus [2]): inactive

CCCCCCCCc1cn(CCC[C@@H]2CO[C@H](COS(=O)(=O)NC(=O)[C@@H](N)CC(C)C)[C@@H](O)[C@H]2O)nn1
pKi (Leucine--tRNA ligase): 7.28
Activity (Escherichia coli [1]): inactive
inhibition at 128 µM [3]: 4.26%
Activity (Candida albicans): inactive
Activity (Staphylococcus aureus [2]): inactive

CC(C)C[C@H](N)C(=O)NS(=O)(=O)OC[C@H]1O[C@@H](CCn2nnc(-c3ccccc3)n2)[C@H](O)[C@@H]1O
pKi (Leucine--tRNA ligase): 7.51
Activity (Escherichia coli [1]): inactive
inhibition at 128 µM [3]: 49.8%
Activity (Candida albicans): inactive
Activity (Staphylococcus aureus [2]): inactive

CC(C)C[C@H](N)C(=O)NS(=O)(=O)OC[C@H]1OC[C@@H](CCCn2cc(-c3ccc(OC(F)(F)F)cc3)nn2)[C@H](O)[C@@H]1O
pKi (Leucine--tRNA ligase): 7.75
Activity (Escherichia coli [1]): inactive
inhibition at 128 µM [3]: 27.8%
Activity (Candida albicans): inactive
Activity (Staphylococcus aureus [2]): inactive

COc1c(N2C[C@@H]3CCCN[C@@H]3C2)c(F)cc2c(=O)c(C(=O)O)cn(C3CC3)c12 [MOXIFLOXACIN]
pIC50 [4]: 6.60
